This note sets out measurements from ChEMBL document CHEMBL1138426, “Synthesis and DNA-binding ability of C2R-fluoro substituted DC-81 and its dimers” (Bioorg Med Chem Lett, 2007).

In general, ΔTm refers to the shift of the melting midpoint relative to a reference.

The test system of test [1] is DNA. The test is described as follows: Binding affinity to calf thymus DNA at 1:5 (compound:DNA) molar ratio in pH 7.0, 37 degC after 18 hrs by thermal denaturation study. To be noted: Bos taurus. The format is nucleic-acid assay. An outline of the steps:
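Thermal denaturation of calf thymus DNA at pH 7.00 ± 0.01. The buffer was aqueous sodium phosphate (10 mM sodium phosphate + 1 mM EDTA). DNA was 100 μM and compound 20 μM, a 1:5 molar ratio. The mix was incubated at 37 °C for 0, 18 or 36 h before melting. ΔTm is the shift from the Tm of DNA alone (mean of 10 determinations), ±0.1–0.2 °C.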

Test [2] concerns DNA. The test is described as follows: Binding affinity to calf thymus DNA at 1:5 (compound:DNA) molar ratio in pH 7.0, 37 degC after 36 hrs by thermal denaturation study. The conditions noted are these: Bos taurus.

In the case of `COc1cc2c(cc1OCCCCCOc1cc3c(cc1OC)C(=O)N1C[C@H](F)C[C@H]1C=N3)N=C[C@@H]1C[C@@H](F)CN1C2=O`, the thermal shift (ΔTm) turned out to be 16.9 °C with DNA [1] and 18.8 °C in the test with DNA [2].
Take `COc1cc2c(cc1O)N=C[C@@H]1C[C@@H](F)CN1C2=O`: the ΔTm in the test with DNA [1] came to 2.1 °C; with DNA [2], 2.3 °C.
Regarding `COc1cc2c(cc1OCCCCOc1cc3c(cc1OC)C(=O)N1C[C@H](F)C[C@H]1C=N3)N=C[C@@H]1C[C@@H](F)CN1C2=O`, the thermal shift (ΔTm) in the test on DNA [1] was 12.4 °C; with DNA [2] it was 14 °C.
Take `COc1cc2c(cc1OCCCOc1cc3c(cc1OC)C(=O)N1CCC[C@H]1C=N3)N=C[C@@H]1CCCN1C2=O`: in the test with DNA [1], the ΔTm was 15.1 °C.
As for `COc1cc2c(cc1OCCCOc1cc3c(cc1OC)C(=O)N1C[C@H](F)C[C@H]1C=N3)N=C[C@@H]1C[C@@H](F)CN1C2=O`, the thermal shift (ΔTm) is 5.2 °C in the test on DNA [1] and 6.2 °C with DNA [2].
Take `COc1cc2c(cc1O)N=C[C@@H]1CCCN1C2=O`: the ΔTm with DNA [1] and in the test on DNA [2] was 0.7 °C in each case.
